ChEMBL document CHEMBL4706601, “The endocannabinoid system dual-target ligand N-cycloheptyl-1,2-dihydro-5-bromo-1-(4-fluorobenzyl)-6-methyl-2-oxo-pyridine-3-carboxamide improves disease severity in a mouse model of multiple sclerosis” (Eur J Med Chem, 2020)
Activity calls are given as the source filed them.

How the values were obtained:
[1] = biological target: T1, Fatty-acid amide hydrolase 1 (Homo sapiens, UniProt O00519); assay: Inhibition of FAAH in human U937 cells using [ethanolamine-1-3H]AEA as substrate preincubated for 15 mins followed by substrate addition and measured after 15 mins by liquid scintillation spectroscopy; type: cell-based, U-937
T1 sequence (O00519 whole entry): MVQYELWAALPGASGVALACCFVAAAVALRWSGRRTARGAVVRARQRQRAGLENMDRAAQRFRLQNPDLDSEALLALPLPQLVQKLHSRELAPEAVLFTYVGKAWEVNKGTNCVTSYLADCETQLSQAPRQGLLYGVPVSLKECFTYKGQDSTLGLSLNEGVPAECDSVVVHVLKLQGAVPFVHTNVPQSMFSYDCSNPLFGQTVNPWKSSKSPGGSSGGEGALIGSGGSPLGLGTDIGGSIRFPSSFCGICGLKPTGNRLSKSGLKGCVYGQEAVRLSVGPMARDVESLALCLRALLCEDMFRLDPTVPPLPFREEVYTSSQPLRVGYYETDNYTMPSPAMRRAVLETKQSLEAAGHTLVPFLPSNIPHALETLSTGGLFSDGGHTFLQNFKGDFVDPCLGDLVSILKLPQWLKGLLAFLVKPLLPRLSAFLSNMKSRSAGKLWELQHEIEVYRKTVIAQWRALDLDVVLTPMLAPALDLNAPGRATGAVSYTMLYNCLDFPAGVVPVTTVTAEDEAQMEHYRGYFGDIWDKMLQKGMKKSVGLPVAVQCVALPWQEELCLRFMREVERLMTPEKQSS
Method in brief: (§1)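 Intact U937 cells, 10^6 per condition, pre-incubated with compound 15 min at 37 °C with shaking (screen at 10 μM; full curves for hits). Substrate: 1 μM AEA with 1 nM [3H]AEA (FAAH) or 10 μM 2-OG with 5 nM [3H]2-OG (MAGL), 15 min at 37 °C. Stopped with CHCl3:MeOH 1:1, aqueous tritium counted; mean ± SD, ≥3 experiments in triplicate.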

Mus musculus [2] = assay: In vivo agonist activity at CB1R in BALB/c mouse assessed as reduction in body temperature at 5 mg/kg, ip measured after 1 hr by tetrad test; type: functional, organism-based
Method in brief: (§2)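 BALB/c mice given 5 mg/kg i.p. in DMSO (20 µL), tested 1 h later. Rectal temperature change from basal; catalepsy by bar test (4 cm bar, 120 s cut-off); locomotion by rotarod latency to fall at 4 rpm (120 s cut-off, 3 trials); analgesia by hot plate at 54-56 °C, first paw lick or shake. n = 5-20 per group.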

[3] = biological target: T2, Monoacylglycerol lipase ABHD6 (Homo sapiens, UniProt Q9BV23); assay: Inhibition of human ABHD6 expressed in HEK293 cells using 2-OG as substrate preincubated for 30 mins followed by substrate addition and measured after 5 mins by liquid scintillation spectroscopy; type: cell-based
T2 sequence (Q9BV23 whole entry): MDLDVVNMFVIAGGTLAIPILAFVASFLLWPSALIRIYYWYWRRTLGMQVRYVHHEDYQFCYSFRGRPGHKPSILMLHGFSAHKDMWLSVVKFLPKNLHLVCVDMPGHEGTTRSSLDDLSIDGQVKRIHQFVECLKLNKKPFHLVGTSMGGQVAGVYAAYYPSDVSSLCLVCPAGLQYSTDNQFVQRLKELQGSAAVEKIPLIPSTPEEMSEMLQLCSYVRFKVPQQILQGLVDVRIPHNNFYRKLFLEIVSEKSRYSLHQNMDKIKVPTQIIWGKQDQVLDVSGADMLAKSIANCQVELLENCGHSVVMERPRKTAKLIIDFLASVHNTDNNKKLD
Method in brief: (§3)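 Homogenates (40 µg) from HEK293 stably expressing hABHD6 or hABHD12 pre-incubated with compound 30 min at 37 °C in […], 0.1% BSA, pH 7.6; then 10 μM 2-OG for 5 min at 37 °C. Aqueous phase tritium counted after CHCl3:MeOH stop; no-enzyme blanks and non-transfected HEK293 hydrolysis subtracted. Controls WWL70 10 μM, THL 20 μM.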

Mus musculus [4] = assay: In vivo agonist activity at CB1R in BALB/c mouse assessed as induction of analgesia at 5 mg/kg, ip measured after 1 hr by hotplate test; type: functional, organism-based; method in brief: as §2
[5] = biological target: T3, Lysophosphatidylserine lipase ABHD12 (Homo sapiens, UniProt Q8N2K0); assay: Inhibition of human ABHD12 expressed in HEK293 cells using 2-OG as substrate preincubated for 30 mins followed by substrate addition and measured after 5 mins by liquid scintillation spectroscopy; type: cell-based; method in brief: as §3
T3 sequence (Q8N2K0 whole entry): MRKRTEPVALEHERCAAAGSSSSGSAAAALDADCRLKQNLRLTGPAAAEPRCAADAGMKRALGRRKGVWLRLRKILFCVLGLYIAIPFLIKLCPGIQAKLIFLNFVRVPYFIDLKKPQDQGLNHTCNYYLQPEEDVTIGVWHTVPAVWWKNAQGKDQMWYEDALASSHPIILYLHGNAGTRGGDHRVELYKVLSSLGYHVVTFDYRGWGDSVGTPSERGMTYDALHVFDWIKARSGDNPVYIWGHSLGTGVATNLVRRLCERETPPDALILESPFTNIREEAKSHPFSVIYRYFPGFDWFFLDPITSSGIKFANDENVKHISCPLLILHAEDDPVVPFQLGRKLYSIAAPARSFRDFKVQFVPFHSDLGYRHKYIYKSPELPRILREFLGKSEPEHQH

Mus musculus [6] = assay: In vivo agonist activity at CB1R in BALB/c mouse assessed as reduction in spontaneous locomotion at 5 mg/kg, ip measured after 1 hr by rotarod test; type: functional, organism-based; method in brief: as §2
Cannabinoid receptor 2 = Cannabinoid receptor 2 (Homo sapiens, UniProt P34972); assay: Displacement of [3H]CP55940 from recombinant human CB2R expressed in CHO cell membranes incubated for 90 mins; parameters: species or system Membrane
Mus musculus [7] = assay: In vivo agonist activity at CB1R in BALB/c mouse assessed as catalpesy-like behaviour by measuring increase in immobility time at 5 mg/kg, ip measured after 1 hr by bar test; type: functional, organism-based; method in brief: as §2
Monoglyceride lipase = biological target: T4, Monoglyceride lipase (Homo sapiens, UniProt Q99685); assay: Inhibition of MAGL in human U937 cells using [glycerol-1,2,3-3H]2-OG as substrate preincubated for 15 mins followed by substrate addition and measured after 15 mins by liquid scintillation spectroscopy; type: cell-based, U-937; method in brief: as §1
T4 sequence (Q99685 whole entry): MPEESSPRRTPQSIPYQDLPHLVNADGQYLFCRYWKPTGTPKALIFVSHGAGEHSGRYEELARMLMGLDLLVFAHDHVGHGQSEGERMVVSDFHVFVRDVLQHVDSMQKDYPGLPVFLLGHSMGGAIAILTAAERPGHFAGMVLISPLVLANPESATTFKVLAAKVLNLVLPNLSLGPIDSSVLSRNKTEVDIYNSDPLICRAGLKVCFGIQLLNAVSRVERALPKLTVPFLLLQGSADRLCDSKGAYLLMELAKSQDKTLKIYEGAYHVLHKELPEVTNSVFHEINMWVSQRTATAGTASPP

Cannabinoid receptor 1 = Cannabinoid receptor 1 (Homo sapiens, UniProt P21554); assay: Displacement of [3H]CP55940 from recombinant human CB1R expressed in CHO cell membranes incubated for 90 mins; parameters: species or system Membrane
Cannabinoid receptor 1, sequence (P21554 whole entry): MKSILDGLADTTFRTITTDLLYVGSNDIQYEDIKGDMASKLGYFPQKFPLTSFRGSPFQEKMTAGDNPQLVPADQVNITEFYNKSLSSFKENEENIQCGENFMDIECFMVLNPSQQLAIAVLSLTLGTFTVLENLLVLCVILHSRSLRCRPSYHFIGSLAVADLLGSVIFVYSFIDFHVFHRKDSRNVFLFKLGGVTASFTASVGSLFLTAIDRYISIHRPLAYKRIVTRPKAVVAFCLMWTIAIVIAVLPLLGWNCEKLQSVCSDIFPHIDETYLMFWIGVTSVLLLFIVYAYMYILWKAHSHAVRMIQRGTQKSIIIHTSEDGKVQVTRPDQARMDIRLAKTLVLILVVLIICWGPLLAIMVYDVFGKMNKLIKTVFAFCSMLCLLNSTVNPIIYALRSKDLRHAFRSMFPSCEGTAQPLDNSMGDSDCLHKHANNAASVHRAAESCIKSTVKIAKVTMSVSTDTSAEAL

Cannabinoid receptor 2, sequence (P34972 whole entry): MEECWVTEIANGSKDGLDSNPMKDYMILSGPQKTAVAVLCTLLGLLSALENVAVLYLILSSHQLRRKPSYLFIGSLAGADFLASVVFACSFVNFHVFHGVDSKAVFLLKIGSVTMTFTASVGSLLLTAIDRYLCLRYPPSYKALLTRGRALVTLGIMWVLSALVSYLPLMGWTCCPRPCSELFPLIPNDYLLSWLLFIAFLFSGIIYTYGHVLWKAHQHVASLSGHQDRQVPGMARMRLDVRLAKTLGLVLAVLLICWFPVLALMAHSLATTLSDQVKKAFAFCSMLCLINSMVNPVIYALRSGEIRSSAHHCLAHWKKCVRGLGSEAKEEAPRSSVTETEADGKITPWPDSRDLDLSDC

Row | SMILES | IC50 [1] | Activity (Mus musculus [2]) | IC50 [3] | Activity (Mus musculus [4]) | IC50 [5] | Activity (Mus musculus [6]) | Ki (Cannabinoid receptor 2) | Activity (Mus musculus [7]) | IC50 (Monoglyceride lipase) | Ki (Cannabinoid receptor 1)
1 | COc1ccc(-c2cc(C(=O)NC3CCCCCC3)c(=O)n(Cc3ccc(F)cc3)c2C)cc1 | 2 µM | inactive | 530 nM | inactive | > 10 µM | inactive | 26.2 nM | inactive | > 10 µM | 9.8 nM
2 | Cc1c(Br)cc(C(=O)NC2CCCCCC2)c(=O)n1Cc1ccc(F)cc1 | 5.9 µM | Active | > 10000 nM | Active | > 10 µM | Active | 1.5 nM | Active | > 10 µM | 2.9 nM
